Measured values: ChEMBL document CHEMBL4052590, “Anti-Osteoporotic Activity of Harpagoside by Upregulation of the BMP2 and Wnt Signaling Pathways in Osteoblasts and Suppression of Differentiation in Osteoclasts” (J Nat Prod, 2017)
Active and inactive are the calls of the source. The calls are words filed in the database; no cut-off is given here.

Columns and labels:
Mus musculus [1] = assay: Effect on alkaline phosphatase activity in serum of OVX-induced bone loss ICR mouse model at 5 mg/kg, po for 12 weeks using p-NPP as substrate (reference value: 84.9 +/- 4.2 U/L); assay type: functional
Osteoclast = assay: Inhibition of RANKL/M-CSF-induced osteoclast differentiation in mouse bone marrow-derived osteoclasts assessed as downregulation of c-Fos protein expression up to 4 uM after 48 hrs by Western blot analysis; assay type: functional, cell-based
Procedure, shortened: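 Mouse bone marrow cells were taken from 4-week-old mice and primed 24 h in 30 ng/mL M-CSF. They were then given 100 ng/mL RANKL plus 30 ng/mL M-CSF, with or without compound, for 48 h. Lysates were made in boiling SDS buffer and quantified by BCA. 40–50 μg was run on SDS-PAGE and immunoblotted on PVDF with β-actin reference and ECL read-out.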

Mus musculus [2] = assay: Effect on osteocalcin level in serum of OVX-induced bone loss ICR mouse model at 5 mg/kg, po for 12 weeks by ELISA (reference value: 176.9 +/- 4.7 ng/ml); assay type: functional
Mus musculus [3] = species: Mus musculus; assay: Activation of Wnt signaling pathway in mouse MC3T3-E1 cells assessed as increase in Runx2 protein expression up to 4 uM after 48 hrs in presence of ascorbic acid and beta-glycerophosphate by Western blot analysis; assay type: cell-based
Procedure, shortened: (§1)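 MC3T3-E1 cells given 400 μM ascorbic acid plus 5 mM β-glycerophosphate, exposed to test compound or not for 48 h. Lysed in boiling SDS sample buffer, protein measured by BCA. 40−50 μg of lysate run on 8% or 10% SDS-PAGE and transferred to PVDF. Blocked in 5% milk, probed with primary antibodies for 3 h at room temperature or overnight at 4 °C, detected by ECL.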

[4] = target: T1, Catenin beta-1 (Mus musculus) (UniProt Q02248); assay: Downregulation of beta-catenin phosphorylated protein expression in mouse MC3T3-E1 cells up to 4 uM after 48 hrs in presence of ascorbic acid and beta-glycerophosphate by Western blot analysis; assay type: cell-based; procedure, shortened: as §1
T1 sequence (whole entry): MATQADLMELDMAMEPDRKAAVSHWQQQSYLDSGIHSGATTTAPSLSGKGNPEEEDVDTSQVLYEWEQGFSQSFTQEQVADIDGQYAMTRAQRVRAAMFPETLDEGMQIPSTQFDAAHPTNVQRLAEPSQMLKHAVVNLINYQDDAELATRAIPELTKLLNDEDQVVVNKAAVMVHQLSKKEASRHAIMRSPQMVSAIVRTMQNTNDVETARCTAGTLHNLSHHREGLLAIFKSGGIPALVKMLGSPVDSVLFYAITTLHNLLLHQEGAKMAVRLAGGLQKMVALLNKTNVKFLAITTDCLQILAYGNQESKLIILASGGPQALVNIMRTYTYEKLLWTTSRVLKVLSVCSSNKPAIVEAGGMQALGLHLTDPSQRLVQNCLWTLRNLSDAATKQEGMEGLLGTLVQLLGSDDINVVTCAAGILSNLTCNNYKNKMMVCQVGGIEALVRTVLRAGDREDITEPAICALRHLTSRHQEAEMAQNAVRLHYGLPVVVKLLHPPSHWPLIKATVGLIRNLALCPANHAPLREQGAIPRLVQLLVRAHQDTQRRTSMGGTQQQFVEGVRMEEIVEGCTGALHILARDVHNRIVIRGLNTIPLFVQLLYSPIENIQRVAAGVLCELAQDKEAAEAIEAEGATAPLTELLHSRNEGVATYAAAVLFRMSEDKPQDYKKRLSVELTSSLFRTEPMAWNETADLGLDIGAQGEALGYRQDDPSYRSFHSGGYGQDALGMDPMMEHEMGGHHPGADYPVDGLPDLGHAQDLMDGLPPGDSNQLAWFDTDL

Mus musculus [5] = species: Mus musculus; assay: Activation of Wnt signaling pathway in mouse MC3T3-E1 cells assessed as increase in BMP2 mRNA expression after 48 hrs in presence of ascorbic acid and beta-glycerophosphate by real-time PCR analysis; assay type: cell-based
[6] = Cytotoxicity against mouse MC3T3-E1 cells assessed as cell viability up to 4 uM after 72 hrs by MTT assay; assay type: cell-based; conditions: read-out: Activity
Procedure, shortened: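 MC3T3-E1 cells (1 × 10^4 cells/mL) exposed to a range of concentrations for 72 h at 37 °C, 5% CO2. MTT added (500 μg/mL final) for 4 h, formazan dissolved in DMSO, A570 read. Viability given as % of solvent control; IC50 by nonlinear regression of % survival versus concentration.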

In the case of `C[C@]1(OC(=O)/C=C/c2ccccc2)C[C@@H](O)[C@]2(O)C=CO[C@@H](O[C@@H]3O[C@H](CO)[C@@H](O)[C@H](O)[C@H]3O)[C@@H]21` [HARPAGOSIDE], the Activity (Mus musculus [1]) was 82.6 U/L, the inhibition (Osteoclast) was “Active” and the Activity (Mus musculus [2]) was 162.7 ng/mL. The Activity (Mus musculus [3]) was “Active”, the Activity [4] was “Active” and the Activity (Mus musculus [5]) was “Dose-dependent effect”. For the same molecule, the viability at 72 h [6] was > 90%.
